Here are results for eight compounds from ChEMBL document CHEMBL2086351, “Α-aryl-N-alkyl nitrones, as potential agents for stroke treatment: synthesis, theoretical calculations, antioxidant, anti-inflammatory, neuroprotective, and brain-blood barrier permeability properties” (J Med Chem, 2012).

The subject of one series is Rattus norvegicus. Description: Antiinflammatory activity in Fisher 344 rat assessed as inhibition of carrageenan-induced paw edema at 0.01 mmol/kg, ip measured 3.5 hrs after carrageenan challenge. Format: functional. To be noted: Fisher 344, ip. In short, it runs like this: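 Percent inhibition of carrageenan-induced rat paw oedema relative to untreated controls. Compounds given at 0.01 mmol/kg. Six animals per group in two independent experiments (n = 6 × 2), reported as mean ± SD. Significance versus controls by Student's t test.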
In general terms: In the carrageenan paw model, swelling and tenderness develop within hours.

A short description of series [1]: Antioxidant activity assessed as inhibition of AAPH-induced lipid peroxidation at 0.1 mM by UV spectrophotometric analysis. Format: functional.
Series [2] in a line: Antioxidant activity against AAPH-induced lipid peroxidation assessed as induction time of inhibition at 0.1 mM. It is filed as functional.
Series [3] deals with Radical scavenging activity. The series can be described thus: Antioxidant activity assessed as DPPH radical scavenging activity at 0.5 mM after 2 hrs by spectrophotometric analysis. Format: functional. In short, it runs like this: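 DPPH radical test, measuring initial absorbance and absorbance after reaction spectrophotometrically.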
Series [4] is described as follows: Antioxidant activity assessed as Fe3+/ascorbic acid-induced hydroxyl radical scavenging activity at 0.1 mM after 30 mins. Format: functional. In outline: (§1)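 Tested in vitro at 0.1 mM. The hydroxyl radical line measures competition with DMSO for hydroxyl radicals. Superoxide was generated at pH 7.4 and read as nitroblue tetrazolium reduction to formazan at 560 nm. LOX inhibition was measured by UV absorbance enzyme assay with plant lipoxygenase.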

A short description of series [5]: Antioxidant activity assessed as superoxide anion radical scavenging activity at 0.1 mM after 10 mins by tetrazolium dye assay. Format: functional. In outline: as §1
Series [6] deals with Lipoxygenase (Glycine max) (UniProt Q39829). Description: Inhibition of soybean lipoxygenase assessed as conversion of sodium linoleate to 13-hydroperoxylinoleic acid at 0.1 mM by competitive inhibition assay. In short, it runs like this:
as §1

The nature of series [7]: Neuroprotective activity in Sprague-Dawley rat primary cortical neurons assessed as reversal of oxygen-glucose deprivation-induced neuronal damage at 1 uM by treated 4 hrs after OGD challenge measured after 24 hrs by LDH release assay relative to control. Format: functional, Cerebral cortex neuron. In outline: (§2)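 Primary cortical neurons, cultured 6–8 days, underwent 4 h oxygen–glucose deprivation followed by 24 h reperfusion. Compounds (1–250 μM) were added at reperfusion. Necrotic death was read as LDH release, normalized to untreated reperfusion cells as 100%. Four independent experiments; mean ± SEM; one-way ANOVA with Holm–Sidak post test.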
A general note: LDH leaks from cells whose membrane has failed.

Series [8] can be described thus: Neuroprotective activity in Sprague-Dawley rat primary cortical neurons assessed as reversal of oxygen-glucose deprivation-induced neuronal damage at 10 uM by treated 4 hrs after OGD challenge measured after 24 hrs by LDH release assay relative to control. It is filed as functional, Cerebral cortex neuron. In outline:
as §2

Series [9] is described as follows: Permeability of the compound at pH 7.4 by PAMPA. It is filed as ADME. As to conditions: read-out: permeability. In short, it runs like this:
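PAMPA-BBB method of Di et al. (passive blood–brain barrier permeation). Effective permeability is reported as Pe in 10−6 cm s−1.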

Another series relates to Mus musculus. The series can be described thus: Neuroprotective activity in NMRI mouse assessed as protection against tert-butyl hydroperoxide-mediated lethality at 150 mg/kg, ip administered 30 mins before t-BHP challenge measured after 1 to 24 hrs. It is filed as functional. As to conditions: route intraperitoneal.
Series [10] can be described thus: Induction of NO release in phosphate buffer at pH 7.4 at 0.1 mM by Griess assay in presence of L-cysteine. To be noted: pH 7.4, 100 µM. Format: physicochemical. In short, it runs like this:
(§3)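 Compounds at 100 μM final were dissolved in phosphate buffer pH 7.4 containing L-cysteine. Released NO was measured. Where indicated, 1 mM cysteine and a nitrate reductase/NADPH system were used. Sodium nitroprusside served as reference.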

A short description of series [11]: Induction of NO release in phosphate buffer at pH 7.4 assessed as nitrite level at 0.1 mM by nitrate reductase/NADPH based Griess assay in presence of L-cysteine. It is filed as physicochemical. As to conditions: pH 7.4, 100 µM. In short, it runs like this:
as §3
(In general: Nitrite, measured by Griess reagent, commonly stands in for NO production.)

Series [12] can be described thus: Neuroprotective activity in Sprague-Dawley rat primary cortical neurons assessed as reversal of oxygen-glucose deprivation-induced neuronal damage at 100 uM by treated 4 hrs after OGD challenge measured after 24 hrs MTT assay relative to control. Format: functional, cell-based. As to conditions: Cerebral cortex neuron. In short, it runs like this:
(§4)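 Primary cerebral cortex neurons, cultured 6–8 days, underwent 4 h oxygen–glucose deprivation. Compounds (0.1 μM–10 mM range) were added at the start of a 24 h reperfusion. Viability was read by MTT with untreated control as 100%. Neuroprotection = % recovery from the reperfusion-only value (0%) to control (100%). Three to five independent experiments; mean ± SEM.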

Series [13] is described as follows: Neuroprotective activity in Sprague-Dawley rat primary cortical neurons assessed as reversal of oxygen-glucose deprivation-induced neuronal damage at 250 uM by treated 4 hrs after OGD challenge measured after 24 hrs MTT assay relative to control. It is filed as functional, cell-based. To be noted: Cerebral cortex neuron. In outline: as §4
Series [14] in a line: Neuroprotective activity in Sprague-Dawley rat primary cortical neurons assessed as reversal of oxygen-glucose deprivation-induced neuronal damage at 1 uM by treated 4 hrs after OGD challenge measured after 24 hrs MTT assay relative to control. It is filed as functional, cell-based. To be noted: Cerebral cortex neuron. In outline:
as §4

A short description of series [15]: Neuroprotective activity in Sprague-Dawley rat primary cortical neurons assessed as reversal of oxygen-glucose deprivation-induced neuronal damage at 250 uM by treated 4 hrs after OGD challenge measured after 24 hrs by LDH release assay relative to control. It is filed as functional, Cerebral cortex neuron. In outline: as §2
In series [16] the test system is Radical scavenging activity. The series can be described thus: Antioxidant activity assessed as DPPH radical scavenging activity at 15 uM after 2 hrs by spectrophotometric analysis. It is filed as functional.
The nature of series [17]: Neuroprotective activity in Sprague-Dawley rat primary cortical neurons assessed as reversal of oxygen-glucose deprivation-induced neuronal damage treated 4 hrs after OGD challenge measured after 24 hrs MTT assay. It is filed as functional, cell-based. As to conditions: Cerebral cortex neuron. In outline:
as §4

The nature of series [18]: Neuroprotective activity in Sprague-Dawley rat primary cortical neurons assessed as reversal of oxygen-glucose deprivation-induced neuronal damage at 5 mM by treated 4 hrs after OGD challenge measured after 24 hrs MTT assay relative to control. It is filed as functional, cell-based. As to conditions: Cerebral cortex neuron. In short, it runs like this: as §4
Series [19] can be described thus: Neuroprotective activity in Sprague-Dawley rat primary cortical neurons assessed as reversal of oxygen-glucose deprivation-induced neuronal damage at 100 uM by treated 4 hrs after OGD challenge measured after 24 hrs by LDH release assay relative to control. Format: functional, Cerebral cortex neuron. In outline:
as §2

Each structure is given as a SMILES string. The source made the active and inactive calls. No cut-off for these calls is given here.

One may read the inhibition in vivo as the relative decrease from the control value, in per cent. `COc1ccc2c(c1)c(CC(=O)O)c(C)n2C(=O)c1ccc(Cl)cc1` [INDOMETHACIN]: the inhibition in vivo at 10 µmol/kg in the series on Rattus norvegicus was found to be 47%.
Broadly, the inhibition is the drop in the measured response relative to a control, in per cent. For the compound `Cc1ccc2nc(Cl)c(/C=[N+](\[O-])C(C)(C)C)cc2c1`, in series [1], the inhibition turned out to be 85%. The TIME in series [2] was 0.945 h. The Activity in series [3] was 1.7%; in series [4], 100%; in [5] it was 12%; in series [7] it was 70.17%; in [8], 62.22%; with Mus musculus, 70%. Besides, the inhibition entry in series [6] was “inactive”. In addition, the Papp in series [9] is 15 ×10⁻⁶ cm/s.
For the compound `CC(C)(C)/[N+]([O-])=C/c1cccnc1Br`, the inhibition in series [1] stood at 40%; in series [6], 88%. Besides, the TIME in series [2] was 0.133 h. Also, the Activity came out at 93% in series [4], 10% in series [5], 4% in series [10] and 5.5% in [11]. Further, the inhibition in vivo at 10 µmol/kg in the series on Rattus norvegicus was 23.2%.
As for `CC(C)(C)/[N+]([O-])=C/c1cccc(C(F)(F)F)c1`, in series [2], the TIME is 0 h. Further, the Activity in series [3] came out at 0.9%; in series [4], 60%; in series [5], 29%; in [12], 101%; in [13] it was 81.2%; in series [14] it was 71.2%. The Activity is recorded as 70.08% in series [15] and 12% in the series on Mus musculus. Moreover, the inhibition in series [6] was determined as 65%. Also, the Papp in series [9] came to 27 ×10⁻⁶ cm/s.
As for `COc1cc(/C=C/C(=O)CC(=O)/C=C/c2ccc(O)c(OC)c2)ccc1O`, the Activity in series [16] worked out at 35%.
Still for that read-out and setting: the figure for `O=c1c(O)c(-c2ccc(O)c(O)c2)oc2cc(O)cc(O)c12` is 94.2%.
Turning to `C/[N+]([O-])=C/c1ccccc1`, the inhibition was determined as 5% in [1] and 22% in series [6]. Also, the TIME in series [2] was 0.0167 h. Further, the Activity in series [4] stood at 77%; in [5], 8%. Moreover, the inhibition in vivo at 10 µmol/kg in the series with Rattus norvegicus stood at 26.5%. Further, in series [17], the outcome was inactive.
In the case of `CC(C)(C)/[N+]([O-])=C/c1ccccc1`, the inhibition entry in series [1] was “inactive”. Further, in [2], the TIME was determined as 0 h. For the same compound, the Activity in series [4] was 90%; in series [5] it was 15%; in [10] it was 2%; in [11], 4.5%; in series [18], -13.4%; in [15] it was 73.2%. The Activity in series [19] worked out at 67.82%. Further, in [6], the inhibition stood at 83%. The result in [17] was inactive.
